Results from PubChem BioAssay AID588416 (The Scripps Research Institute Molecular Screening Center, 2011).
Activity calls are given as the source filed them.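 Rule for the calls: active = IC50 at or below 1000 nM; inactive = IC50 above 1000 nM.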

Target: Protein-arginine deiminase type-4 (Homo sapiens) (UniProt Q9UM07)
Experiment: PAD4 enzyme inhibition, citrulline production – biochemical, colorimetric substrate assay, assay provider data, 0-50 µM, late-stage follow-up (AID 588416)
Details: recombinant PAD4, BAEE substrate, citrulline colorimetric absorbance
In short: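 Test system: Recombinant PAD4 | Input: 0.2 µM PAD4 | Repeats: Duplicate measurements per compound concentration | Read-out: IC50 from dose-response fit | Timing: 15 min + 15 min at 37 °C | Medium: Tris-HCl pH 7.6, CaCl2, DTT | Measured by: Colorimetric citrulline absorbance at 540 nm, diacetyl monoxime–thiosemicarbazide development | Also added: BAEE arginine ester substrate, 10 mM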

Protein-arginine deiminase type-4 (Homo sapiens), sequence (Q9UM07 whole entry, looked up): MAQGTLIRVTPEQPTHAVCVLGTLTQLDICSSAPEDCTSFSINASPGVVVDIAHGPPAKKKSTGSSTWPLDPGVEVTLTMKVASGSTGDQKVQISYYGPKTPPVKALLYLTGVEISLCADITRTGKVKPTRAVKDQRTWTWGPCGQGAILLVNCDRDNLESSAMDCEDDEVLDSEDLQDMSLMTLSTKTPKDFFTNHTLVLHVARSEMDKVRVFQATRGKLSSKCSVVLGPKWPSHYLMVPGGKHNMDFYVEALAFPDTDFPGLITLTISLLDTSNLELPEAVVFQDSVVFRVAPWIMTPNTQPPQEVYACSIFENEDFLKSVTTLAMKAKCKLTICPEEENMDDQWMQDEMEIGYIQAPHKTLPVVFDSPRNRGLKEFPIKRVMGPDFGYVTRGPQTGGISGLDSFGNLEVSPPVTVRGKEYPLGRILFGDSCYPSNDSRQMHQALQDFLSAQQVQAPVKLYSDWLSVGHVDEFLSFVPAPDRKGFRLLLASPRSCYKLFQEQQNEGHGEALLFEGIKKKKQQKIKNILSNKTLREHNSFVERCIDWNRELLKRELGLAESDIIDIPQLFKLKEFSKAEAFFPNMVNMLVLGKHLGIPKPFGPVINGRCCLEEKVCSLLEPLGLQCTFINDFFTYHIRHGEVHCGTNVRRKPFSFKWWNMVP

## O=C1C=C(Br)C(=O)c2ncccc21
  IC50: inactive
